# Experimental data published in ChEMBL document CHEMBL1828552, “Synthesis and studies of novel 2-(4-cyano-3-trifluoromethylphenyl amino)-4-(quinoline-4-yloxy)-6-(piperazinyl/piperidinyl)-s-triazines as potential antimicrobial, antimycobacterial and anticancer agents” (2011).
# Assays:
# Staphylococcus aureus [1] = assay: Antibacterial activity against 10^5 CFU/mL Staphylococcus aureus MTCC 96 after 24 hrs by disc diffusion technique; assay type: functional
# Summary of the method: (§1)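 Disc diffusion on Mueller–Hinton agar poured 5 mm deep. The surface was swabbed with a 10⁵ CFU/mL […] suspension. Filter-paper discs 6.25 mm in diameter were soaked in compound in DMSO and placed on the agar. Plates were incubated 24 h at 37 ± 1 °C, and the inhibition zone was measured in mm. A DMSO disc served as blank.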
# Staphylococcus aureus [2] = assay: Antibacterial activity against 10^5 CFU/mL Staphylococcus aureus MTCC 96 after 24 hrs by agar streak dilution method; assay type: functional; details: MTCC 96, 24 h
# Summary of the method: (§2)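 Agar streak dilution. Stock 100 µg/mL in DMSO; graded amounts were mixed into molten nutrient agar and poured at 4–5 mm depth. Plates carried serial dilutions over […]. About 10⁵ CFU/mL of each bacterium was applied, and plates were incubated at 37 ± 1 °C for 24 h. MIC was read from the dilution series.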
# Bacillus cereus [3] = assay: Antibacterial activity against 10^5 CFU/mL Bacillus cereus MTCC 619 after 24 hrs by disc diffusion technique; assay type: functional; summary of the method: as §1
# Bacillus cereus [4] = assay: Antibacterial activity against 10^5 CFU/mL Bacillus cereus MTCC 619 after 24 hrs by agar streak dilution method; assay type: functional; details: MTCC 619, 24 h; summary of the method: as §2
# DU-145 = assay: Cytotoxicity against […] human DU145 cells after 48 hrs by SRB assay; assay type: functional; details: DU-145, 48 h
# Summary of the method: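 SRB assay in DU-145 cells grown in RPMI 1640 with 10% FBS and 2 mM L-glutamine. Cells were plated and held 24 h before addition of four 10-fold concentrations. After 48 h, cells were TCA-fixed, stained with 0.4% SRB and read at 540 nm. GI50, TGI and LC50 were derived against time-zero and control wells; each value is the mean of three experiments.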
# Escherichia coli [5] = assay: Antibacterial activity against 10^5 CFU/mL Escherichia coli MTCC 739 after 24 hrs by disc diffusion technique; assay type: functional; summary of the method: as §1
# Escherichia coli [6] = assay: Antibacterial activity against 10^5 CFU/mL Escherichia coli MTCC 739 after 24 hrs by agar streak dilution method; assay type: functional; details: MTCC 739, 24 h; summary of the method: as §2
# Pseudomonas aeruginosa [7] = assay: Antibacterial activity against 10^5 CFU/mL Pseudomonas aeruginosa MTCC 741 after 24 hrs by disc diffusion technique; assay type: functional; summary of the method: as §1
# Pseudomonas aeruginosa [8] = assay: Antibacterial activity against 10^5 CFU/mL Pseudomonas aeruginosa MTCC 741 after 24 hrs by agar streak dilution method; assay type: functional; details: MTCC 741, 24 h; summary of the method: as §2
# Klebsiella pneumoniae [9] = assay: Antibacterial activity against 10^5 CFU/mL Klebsiella pneumoniae MTCC 109 after 24 hrs by disc diffusion technique; assay type: functional; summary of the method: as §1
# Klebsiella pneumoniae [10] = assay: Antibacterial activity against 10^5 CFU/mL Klebsiella pneumoniae MTCC 109 after 24 hrs by agar streak dilution method; assay type: functional; details: MTCC 109, 24 h; summary of the method: as §2
# Salmonella typhi [11] = assay: Antibacterial activity against 10^5 CFU/mL Salmonella typhi MTCC 733 after 24 hrs by disc diffusion technique; assay type: functional, Salmonella enterica subsp. enterica serovar Typhi
# Summary of the method: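 Disc diffusion. Mueller-Hinton agar autoclaved 120 °C 30 min, poured 5 mm deep. Surface swabbed with 10⁵ CFU/mL suspension […]. 6.25 mm filter-paper discs soaked in compound in DMSO; DMSO-only disc as blank. Incubated 37 ± 1 °C, 24 h for bacteria or 48 h for fungi. Ciprofloxacin and ketoconazole discs as reference drugs. Inhibition zone measured in mm.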
# Salmonella typhi [12] = assay: Antibacterial activity against 10^5 CFU/mL Salmonella typhi MTCC 733 after 24 hrs by agar streak dilution method; assay type: functional, Salmonella enterica subsp. enterica serovar Typhi; details: Salmonella enterica, MTCC 733, 24 h
# Proteus vulgaris [13] = assay: Antibacterial activity against 10^5 CFU/mL Proteus vulgaris MTCC 1771 after 24 hrs by disc diffusion technique; assay type: functional; summary of the method: as §1
# Proteus vulgaris [14] = assay: Antibacterial activity against 10^5 CFU/mL Proteus vulgaris MTCC 1771 after 24 hrs by agar streak dilution method; assay type: functional; details: MTCC 1771, 24 h; summary of the method: as §2
# Shigella flexneri [15] = assay: Antibacterial activity against 10^5 CFU/mL Shigella flexneri MTCC 1457 after 24 hrs by disc diffusion technique; assay type: functional; summary of the method: as §1
# Shigella flexneri [16] = assay: Antibacterial activity against 10^5 CFU/mL Shigella flexneri MTCC 1457 after 24 hrs by agar streak dilution method; assay type: functional; details: MTCC 1457, 24 h; summary of the method: as §2
# Aspergillus niger [17] = assay: Antifungal activity against 10^5 CFU/mL Aspergillus niger MTCC 282 after 48 hrs by disc diffusion technique; assay type: functional
# Aspergillus niger [18] = assay: Antifungal activity against 10^5 CFU/mL Aspergillus niger MTCC 282 after 48 hrs by agar streak dilution method; assay type: functional; details: MTCC 282, 48 h
# Summary of the method: (§3)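 Agar streak dilution for fungi. Stock 100 µg/mL in DMSO; graded amounts were mixed into molten Sabouraud dextrose agar and poured at 4–5 mm depth. Serial dilutions ran over […]. About 10⁵ CFU/mL inoculum was applied, with incubation at 37 ± 1 °C for 48 h. MIC was read from the dilution series.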
# Aspergillus fumigatus [19] = assay: Antifungal activity against 10^5 CFU/mL Aspergillus fumigatus MTCC 343 after 48 hrs by disc diffusion technique; assay type: functional
# Aspergillus fumigatus [20] = assay: Antifungal activity against 10^5 CFU/mL Aspergillus fumigatus MTCC 343 after 48 hrs by agar streak dilution method; assay type: functional; details: MTCC 343, 48 h; summary of the method: as §3
# Aspergillus clavatus [21] = assay: Antifungal activity against 10^5 CFU/mL Aspergillus clavatus MTCC 1323 after 48 hrs by disc diffusion technique; assay type: functional
# Aspergillus clavatus [22] = assay: Antifungal activity against 10^5 CFU/mL Aspergillus clavatus MTCC 1323 after 48 hrs by agar streak dilution method; assay type: functional; details: MTCC 1323, 48 h; summary of the method: as §3
# Candida albicans [23] = assay: Antifungal activity against 10^5 CFU/mL Candida albicans MTCC 183 after 48 hrs by disc diffusion technique; assay type: functional
# Candida albicans [24] = assay: Antifungal activity against 10^5 CFU/mL Candida albicans MTCC 183 after 48 hrs by agar streak dilution method; assay type: functional; details: MTCC 183, 48 h; summary of the method: as §3
SMILES,inhibition zone (IZ) (Staphylococcus aureus [1]) [mm],MIC (Staphylococcus aureus [2]) [µg/mL],inhibition zone (IZ) (Bacillus cereus [3]) [mm],MIC (Bacillus cereus [4]) [µg/mL],GI50 (DU-145) [µM],LC50 (concentration giving 50% net cell kill relative to time zero) (DU-145) [µM],TGI (DU-145) [µM],inhibition zone (IZ) (Escherichia coli [5]) [mm],MIC (Escherichia coli [6]) [µg/mL],inhibition zone (IZ) (Pseudomonas aeruginosa [7]) [mm],MIC (Pseudomonas aeruginosa [8]) [µg/mL],inhibition zone (IZ) (Klebsiella pneumoniae [9]) [mm],MIC (Klebsiella pneumoniae [10]) [µg/mL],inhibition zone (IZ) (Salmonella typhi [11]) [mm],MIC (Salmonella typhi [12]) [µg/mL],inhibition zone (IZ) (Proteus vulgaris [13]) [mm],MIC (Proteus vulgaris [14]) [µg/mL],inhibition zone (IZ) (Shigella flexneri [15]) [mm],MIC (Shigella flexneri [16]) [µg/mL],inhibition zone (IZ) (Aspergillus niger [17]) [mm],further results
N#Cc1ccc(Nc2nc(Oc3ccnc4ccccc34)nc(N3CCN(c4ccccc4Cl)CC3)n2)cc1C(F)(F)F,25,12.5,24,12.5,92.6,> 100,> 100,22,50,23,50,26,12.5,23,50,23,100,21,50,21,MIC (Aspergillus niger [18]): 100 µg/mL; inhibition zone (IZ) (Aspergillus fumigatus [19]): 21 mm; MIC (Aspergillus fumigatus [20]): 100 µg/mL; inhibition zone (IZ) (Aspergillus clavatus [21]): 20 mm; MIC (Aspergillus clavatus [22]): 100 µg/mL; inhibition zone (IZ) (Candida albicans [23]): 20 mm; MIC (Candida albicans [24]): 100 µg/mL
N#Cc1ccc(Nc2nc(Oc3ccnc4ccccc34)nc(N3CCN(C(c4ccccc4)c4ccccc4)CC3)n2)cc1C(F)(F)F,21,50,22,25,> 100,> 100,> 100,19,100,19,100,17,100,19,100,19,100,21,100,14,MIC (Aspergillus niger [18]): 100 µg/mL; inhibition zone (IZ) (Aspergillus fumigatus [19]): 20 mm; MIC (Aspergillus fumigatus [20]): 100 µg/mL; inhibition zone (IZ) (Aspergillus clavatus [21]): 16 mm; MIC (Aspergillus clavatus [22]): 100 µg/mL; inhibition zone (IZ) (Candida albicans [23]): 15 mm; MIC (Candida albicans [24]): 100 µg/mL
N#Cc1ccc(Nc2nc(Oc3ccnc4ccccc34)nc(N3CCOCC3)n2)cc1C(F)(F)F,14,100,<10,100,68.3,> 100,> 100,<10,100,<10,100,14,100,13,100,16,100,<10,100,13,MIC (Aspergillus niger [18]): 100 µg/mL; inhibition zone (IZ) (Aspergillus fumigatus [19]): <10 mm; MIC (Aspergillus fumigatus [20]): 100 µg/mL; inhibition zone (IZ) (Aspergillus clavatus [21]): 13 mm; MIC (Aspergillus clavatus [22]): 100 µg/mL; inhibition zone (IZ) (Candida albicans [23]): 13 mm; MIC (Candida albicans [24]): 100 µg/mL
CC(=O)N1CCN(c2nc(Nc3ccc(C#N)c(C(F)(F)F)c3)nc(Oc3ccnc4ccccc34)n2)CC1,26,12.5,24,12.5,75.1,> 100,> 100,24,12.5,24,12.5,23,50,23,100,27,6.25,23,25,21,MIC (Aspergillus niger [18]): 100 µg/mL; inhibition zone (IZ) (Aspergillus fumigatus [19]): 21 mm; MIC (Aspergillus fumigatus [20]): 100 µg/mL; inhibition zone (IZ) (Aspergillus clavatus [21]): 27 mm; MIC (Aspergillus clavatus [22]): 12.5 µg/mL; inhibition zone (IZ) (Candida albicans [23]): 17 mm; MIC (Candida albicans [24]): 100 µg/mL
CCN1CCN(c2nc(Nc3ccc(C#N)c(C(F)(F)F)c3)nc(Oc3ccnc4ccccc34)n2)CC1,13,100,14,100,86.6,> 100,> 100,13,100,16,100,<10,100,15,100,<10,100,13,100,<10,MIC (Aspergillus niger [18]): 100 µg/mL; inhibition zone (IZ) (Aspergillus fumigatus [19]): <10 mm; MIC (Aspergillus fumigatus [20]): 100 µg/mL; inhibition zone (IZ) (Aspergillus clavatus [21]): <10 mm; MIC (Aspergillus clavatus [22]): 100 µg/mL; inhibition zone (IZ) (Candida albicans [23]): 12 mm; MIC (Candida albicans [24]): 100 µg/mL
N#Cc1ccc(Nc2nc(Oc3ccnc4ccccc34)nc(N3CCN(c4ccccc4F)CC3)n2)cc1C(F)(F)F,24,25,27,6.25,> 100,> 100,> 100,26,12.5,22,50,26,12.5,24,25,25,6.25,23,25,25,MIC (Aspergillus niger [18]): 25 µg/mL; inhibition zone (IZ) (Aspergillus fumigatus [19]): 25 mm; MIC (Aspergillus fumigatus [20]): 25 µg/mL; inhibition zone (IZ) (Aspergillus clavatus [21]): 24 mm; MIC (Aspergillus clavatus [22]): 50 µg/mL; inhibition zone (IZ) (Candida albicans [23]): 26 mm; MIC (Candida albicans [24]): 25 µg/mL
N#Cc1ccc(Nc2nc(Oc3ccnc4ccccc34)nc(N3CCN(c4ccccc4)CC3)n2)cc1C(F)(F)F,14,100,<10,100,> 100,> 100,> 100,<10,100,<10,100,<10,100,13,100,14,100,<10,100,<10,MIC (Aspergillus niger [18]): 100 µg/mL; inhibition zone (IZ) (Aspergillus fumigatus [19]): <10 mm; MIC (Aspergillus fumigatus [20]): 100 µg/mL; inhibition zone (IZ) (Aspergillus clavatus [21]): <10 mm; MIC (Aspergillus clavatus [22]): 100 µg/mL; inhibition zone (IZ) (Candida albicans [23]): <10 mm; MIC (Candida albicans [24]): 100 µg/mL
